Series [1] concerns the target T1, purified 20S proteasome (Homo sapiens, UniProt P25787+P60900). Kind of series: Purified α-synuclein digestion with 20S proteasome. As to conditions: 10 nM 20S, 300 nM α-synuclein, 3.5 h, 37°C. It is filed as biochemical. In short, it runs like this:
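Purified human 20S proteasome (10 nM final) in 50 mM HEPES, 5 mM DTT, pH 7.2 was preincubated 45 min at 37°C with test compound in DMSO or DMSO alone. Purified α-synuclein (300 nM final) was added, and digestion ran 3.5 h at 37°C. GAPDH (0.5 μM) served as loading control. Samples were boiled 15 min in SDS buffer and immunoblotted with anti-α-synuclein (1:1333).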

The target in series [2] is T1, purified 20S proteasome. Kind of series: Purified p25α digestion with 20S proteasome. It is filed as biochemical. The following applies: 10 μM compound; 7.5 nM 20S, 500 nM p25α, 3 h. In short, it runs like this: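 20S proteasome (7.5 nM final) in 120 mM NaCl, 50 mM Tris, 0.1% β-mercaptoethanol, pH 7.2 was exposed to 10 μM test compound or DMSO for 30 min at 37°C. Purified p25α was pretreated with 100 μM DTE for 30 min at room temperature, then added at 500 nM final for 3 h. GAPDH (0.5 μM) was the loading control. Samples were boiled in SDS buffer and immunoblotted.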

For series [3], the system named is PC12 cells. The series is classed as cell-based, rat. The following applies: 3 μM, 72 h; co-transfected PC12; untreated model 25%.
For series [4], the system named is A53T α-synuclein in HEK-293T cells. Kind of series: A53T α-synuclein levels in transfected HEK-293T cells. It is filed as cell-based. The following applies: for α-synuclein remaining: 0.75 μM, A53T α-synuclein; for A53T α-synuclein remaining: vs DMSO.
The subject of series [5] is proteasome activity in PC12 cells. It is filed as cell-based, rat. As to conditions: 3 μM, 72 h; co-transfected PC12; untreated model 8%. The procedure, abridged:
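PC12 cells (RPMI 1640 with 5% FBS and 10% horse serum) were strained and plated at 2,500 cells/well in 384-well plates. Cells were co-transfected with 0.5 μg A53T α-synuclein and 0.1 μg p25α plasmids for 24 h. They were then treated with 3 μM test compound or DMSO (0.03% final) for 72 h. Proteasome Glo reagent was added and luminescence recorded.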

For series [6], the target named is human constitutive 20S proteasome (Homo sapiens, UniProt P25787+P60900). Kind of series: Fluorogenic small peptide assay with purified 20S proteasome. The following applies: for EC200 (concentration at which degradation rate is enhanced 2-fold, 200%): equimolar mixture of Suc-LLVY-AMC, Z-LLE-AMC, Boc-LRR-AMC, mean ± SD, n = 3. It is filed as biochemical. The procedure, abridged: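 Human constitutive 20S proteasome (0.5 nM) in 38 mM Tris, 100 mM NaCl, pH 7.8 was preincubated 20 min at 37°C with test compound (3.75–30 μM, or 9 points 0.16–30 μM) in DMSO (2% final). Suc-LLVY-, Z-LLE- and Boc-LRR-AMC were added at 6.67 μM final each. AMC release (380/460 nm) was read at 37°C for 1 h. Hydrolysis rate was expressed relative to vehicle, and EC200 was taken as the 2-fold-rate concentration.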

Series [7] deals with p25α in PC12 cells. Kind of series: p25α levels in PC12 cells. The series is classed as cell-based, rat. As to conditions: 10 μM.
The subject of series [8] is p25α in HEK-293T cells. Kind of series: p25α levels in transfected HEK-293T cells. The series is classed as cell-based. As to conditions: 10 μM, 16 h. The procedure, abridged:
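HEK-293T cells were transiently transfected with TPPP/p25α and A53T α-synuclein plasmids, and protein was expressed for 48 h. Cells were then treated 16 h with 10 μM test compound, DMSO, or 30 nM bortezomib as control. p25α was quantified by immunoblot in triplicate.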

Series [9] has as its system A53T α-synuclein in HEK-293T cells. Kind of series: A53T α-synuclein levels in HEK-293T cells pre-treated with Bafilomycin A1. The series is classed as cell-based. As to conditions: 10 μM after 1 h pre-treatment with 500 nM Bafilomycin A1, HEK-293T. In short, it runs like this:
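HEK-293T cells transiently expressing A53T α-synuclein (48 h expression) were pretreated with 500 nM bafilomycin A1 and exposed to 10 μM test compound. α-Synuclein levels were then determined by SDS-PAGE immunoblotting with anti-α-synuclein (1:1333).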

The test system of series [10] is ubiquitin in HEK-293T cells. Kind of series: Ubiquitin levels in unmodified HEK-293T cells. As to conditions: for levels of ubiquitin: 10 μM. It is filed as cell-based. In short, it runs like this: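 Untransfected HEK-293T cells were treated with 10 μM test compound, DMSO vehicle, or 100 nM bortezomib. Ubiquitin levels were visualized and quantified by immunoblotting relative to vehicle.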

Where “and” joins values, the source holds several entries; their conditions need not be identical. Equal entries are not always repeated. Entries after “also recorded” stand apart in the source; their conditions may differ.

By cell viability is commonly meant a per cent measure of how many cells are alive, often set against a control. A high value points to less harm to the cells. Turning to “N,N-bis(4-fluorophenyl)-2-(2-methyl-9H-carbazol-9-yl)acetamide [Compound 4]”, the α-synuclein remaining in [1] (5 μM compound) was found to be 58%; in [1] (15 μM compound), 33%; in series [4], 72%. In addition, the “p25α remaining compared to DMSO treated samples” value in [2] was found to be 28%. For the same compound, the cell viability in [3] worked out at 75%. Moreover, the “A53T α-synuclein remaining” value was 30% in [4] (5 μM, 16 h); 14% in series [4] (10 μM, 16 h); 11% in series [4] (15 μM, 16 h); 28% in [9]. This compound gave a proteasome activity remaining in series [5] of 34%. In [6], the “EC200 (concentration at which degradation rate is enhanced 2-fold, 200%)” value was 1.2 µM. For the same compound, in series [7], the p25α remaining is given as 67%. Besides, in series [8], the “reduction of p25α” value was “non-significant”. The levels of ubiquitin entry in [10] was “didn’t impact the levels of ubiquitin significantly”.

Take `CCOC(=O)[C@]1(c2ccccc2)N=C(c2ccc(OC)cc2)N(Cc2ccccc2)[C@@H]1c1ccc(NCc2ccccc2)cc1` [TCH-165, reference compound]: the α-synuclein remaining in [1] (5 μM compound) came out at 60%; in series [1] (15 μM compound), 40%. The “A53T α-synuclein remaining” value in series [4] (10 μM, 16 h) was 52% and 40%.

For `O=C(Cn1ccc2ccccc21)N(c1ccc(F)cc1)c1ccc(F)cc1` [Compound 8, N,N-bis(4-fluorophenyl)-2-(1H-indol-1-yl)acetamide], in series [6], the “EC200 (concentration at which degradation rate is enhanced 2-fold, 200%)” value amounted to 7.5 µM.

For the compound `CC(C)C[C@H](NC(=O)[C@H](Cc1ccccc1)NC(=O)c1cnccn1)B(O)O` [BTZ, Bortezomib, reference compound], the “increase of A53T α-synuclein levels” value in series [4] (30 nM, 16 h) is 148% and 135%. In series [10] (100 nM), the “ubiquitin as compared to the vehicle” value came out at 298%.

For `O=C(CCn1ccc2ccccc21)N(c1ccc(F)cc1)c1ccc(F)cc1` [Compound 7, N,N-bis(4-fluorophenyl)-3-(1H-indol-1-yl)propanamide], the “EC200 (concentration at which degradation rate is enhanced 2-fold, 200%)” value in series [6] turned out to be 7.5 µM.

Take `O=C(CCn1c(=O)oc2ccccc21)N(c1ccc(F)cc1)c1ccc(F)cc1` [Compound 13, N,N-bis(4-fluorophenyl)-3-(2-oxobenzo[d]oxazol-3(2H)-yl)propanamide]: in series [6], the “EC200 (concentration at which degradation rate is enhanced 2-fold, 200%)” value is 1.3 µM.

Take `O=C(CCn1c2ccccc2c2ccc(Cl)cc21)N(c1ccc(F)cc1)c1ccc(F)cc1` [Compound 3, 3-(2-chloro-9H-carbazol-9-yl)-N,N-bis(4-fluorophenyl)propanamide]: the α-synuclein remaining in series [1] (15 μM compound) stood at 33%. For the same compound, the “EC200 (concentration at which degradation rate is enhanced 2-fold, 200%)” value in series [6] was found to be 0.9 µM.

As for `O=C(CN1CCOc2ccccc21)N(c1ccc(F)cc1)c1ccc(F)cc1` [Compound 12, 2-(2,3-dihydro-4H-benzo[b][1,4]oxazin-4-yl)-N,N-bis(4-fluorophenyl)acetamide], the “EC200 (concentration at which degradation rate is enhanced 2-fold, 200%)” value in series [6] was found to be 8.0 µM.

Regarding “3-(2,3-dihydro-4H-benzo[b][1,4]oxazin-4-yl)-N,N-bis(4-fluorophenyl)propenamide [Compound 11]”, the “EC200 (concentration at which degradation rate is enhanced 2-fold, 200%)” value in series [6] turned out to be 9.0 µM.

Consider `O=C(Cn1ccc2ccc(Cl)cc21)N(c1ccc(F)cc1)c1ccc(F)cc1` [Compound 10, 2-(6-chloro-1H-indol-1-yl)-N,N-bis(4-fluorophenyl)acetamide], for which the “EC200 (concentration at which degradation rate is enhanced 2-fold, 200%)” value in series [6] was determined as 1.6 µM.

Regarding `CN(C)CCC(=O)N(c1ccc(F)cc1)c1ccc(F)cc1` [Compound 19, 3-(dimethylamino)-N,N-bis(4-fluorophenyl)propanamide], the “p25α remaining compared to DMSO treated samples” value in series [2] was “didn’t show significant impact on the rate of p25α degradation”. Besides, the “reduction of p25α” value in [8] is on record as “didn’t impact the levels of p25α”. Moreover, in series [10], the levels of ubiquitin entry is recorded as “didn’t impact the levels of ubiquitin significantly”.

Turning to `O=C(Cn1c2ccccc2c2ccncc21)N(c1ccc(F)cc1)c1ccc(F)cc1` [Compound 6, N,N-bis(4-fluorophenyl)-2-(9H-pyrido[3,4-b]indol-9-yl)acetamide], in series [6], the “EC200 (concentration at which degradation rate is enhanced 2-fold, 200%)” value is 2.0 µM.

As for `O=C(CCn1c2ccccc2c2ccncc21)N(c1ccc(F)cc1)c1ccc(F)cc1` [Compound 5, N,N-bis(4-fluorophenyl)-3-(9H-pyrido[3,4-b]indol-9-yl)propanamide], in series [6], the “EC200 (concentration at which degradation rate is enhanced 2-fold, 200%)” value worked out at 3.8 µM.

As for `O=C(Cn1c2ccccc2c2ccccc21)N(c1ccc(F)cc1)c1ccc(F)cc1` [Compound 2, 2-(9H-carbazol-9-yl)-N,N-bis(4-fluorophenyl)acetamide], in series [6], the “EC200 (concentration at which degradation rate is enhanced 2-fold, 200%)” value came out at 3.8 µM.

Turning to `O=C(CCn1c2ccccc2c2ccccc21)N(c1ccc(F)cc1)c1ccc(F)cc1` [Compound 1, 3-(9H-carbazol-9-yl)-N,N-bis(4-fluorophenyl)propanamide], the α-synuclein remaining in series [1] (5 μM compound) is recorded as 45%; in [1] (15 μM compound), 28%; in series [4], 55%. For the same compound, in series [2], the “p25α remaining compared to DMSO treated samples” value was 29%. In addition, the “decrease of A53T α-synuclein” value in series [4] (1 μM, 16 h) is on record as 67%. Further, the “A53T α-synuclein remaining” value in series [4] (1 μM, 16 h) was determined as 64%; in series [4] (15 μM, 16 h) it was 21%; in [9] it was 16%. The compound further yielded a proteasome activity remaining in series [5] of 29%. Moreover, in series [6], the “EC200 (concentration at which degradation rate is enhanced 2-fold, 200%)” value is 1.6 µM. Moreover, the p25α remaining in series [7] stood at 40%. The “reduction of p25α” value in series [8] is 45%. Besides, the levels of ubiquitin result in series [10] is “didn’t impact the levels of ubiquitin significantly”.

On to `O=C(Cn1c(=O)oc2ccccc21)N(c1ccc(F)cc1)c1ccc(F)cc1` [Compound 14, N,N-bis(4-fluorophenyl)-2-(2-oxobenzo[d]oxazol-3(2H)-yl)acetamide], for which, in [4] (15 μM, 16 h), the “A53T α-synuclein remaining” value is recorded as “no significant effect on degradation; also recorded: no impact on the levels of A53T α-synuclein”. The “20S proteasome activation (in words)” value in series [6] (fluorogenic peptide assay) is “abrogated all 20S proteasome activity”.
